Screens (PubChem BioAssay)
TAAR1 ag = human TAAR1 agonists, primary screen, Fluo-8 calcium fluorescence, CHO RD-HGA16 cells; activation, % at 3 µM; actives 0.99% (n = 360,000); Trace amine-associated receptor 1 (Homo sapiens), Q96RJ0; vehicle wells 0%, saturating PEA agonist 100%;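 active = activation above the mean activation of all test compounds in the run plus 3 SD, cut at about 38% in these data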
Target sequence (Q96RJ0 whole entry, looked up): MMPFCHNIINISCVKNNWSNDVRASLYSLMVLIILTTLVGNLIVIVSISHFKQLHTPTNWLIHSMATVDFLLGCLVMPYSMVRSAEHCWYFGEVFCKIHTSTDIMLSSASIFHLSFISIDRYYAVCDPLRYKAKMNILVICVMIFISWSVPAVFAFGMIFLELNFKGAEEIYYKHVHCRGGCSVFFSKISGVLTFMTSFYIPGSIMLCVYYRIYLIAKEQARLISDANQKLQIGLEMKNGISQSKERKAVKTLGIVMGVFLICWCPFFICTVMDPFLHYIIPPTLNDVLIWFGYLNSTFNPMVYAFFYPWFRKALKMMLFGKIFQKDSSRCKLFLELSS
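Test system: RD-HGA16 (CHO) cells co-expressing Gα16 and hTAAR1 / Benchmarks: DMSO vehicle as 0%, PEA at EC100 as 100% / Repeats: no replicates (n 1) / Measure: % activation from peak over basal fluorescence ratio, DMSO-to-PEA scaled / Timing: 17-24 h plating, Fluo-8 75 min 37 °C, 30 min RT / Technique: kinetic Fluo-8 calcium fluorescence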
TAAR1 antagonist = human TAAR1 antagonists, primary screen, Fluo-8 calcium fluorescence, CHO RD-HGA16 cells. antagonist. actives 1.5% (n = 360,000). inhibition, % at 3 µM;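 active = inhibition above a per-plate cutoff, the mean inhibition of test compounds on that plate plus 3 SD, cut at about 49% in these data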;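 note: 0% = DMSO plus EC80 beta-PEA response and 100% = DMSO alone without agonist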
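Assay system: RD-HGA16 CHO cells with stable hTAAR1 and Gα16 / Reagent: EC80 β-phenethylamine stimulus / Doses: 3 µM, single point / Timing: dye loading 75 min at 37 °C, then 30 min room temperature / Measured by: Fluo-8 intracellular calcium dye fluorescence, real-time kinetic reads / Controls: vehicle wells and EC80 agonist wells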
MPTP block = mitochondrial permeability transition pore inhibitors, primary screen, biochemical, isolated mouse mitochondria, absorbance; Ca2+ swelling absorbance, 30 min; inhibition, % at 10 µM; actives 1.4% (n = 360,000); AID 602449, 2012;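 active = inhibition of 50% or more, scaled per plate between neutral and stimulator controls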;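 note: 0% = DMSO wells given calcium and 100% = 1 mM EGTA wells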
GPR7 antagonist = GPR7 receptor antagonists, primary screen, cell-based, fluorescence, single concentration | GPR7-expressing cells, fluorescence antagonist assay | inhibition, % at 4.4 µM | actives 1.1% (n = 290,000); in the data active = inhibition above about 16%, passing the limit was not always enough;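 note: cells stimulated with the agonist NPW; 0% = agonist with vehicle and 100% = vehicle without agonist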
Target sequence (P48145 whole entry, looked up): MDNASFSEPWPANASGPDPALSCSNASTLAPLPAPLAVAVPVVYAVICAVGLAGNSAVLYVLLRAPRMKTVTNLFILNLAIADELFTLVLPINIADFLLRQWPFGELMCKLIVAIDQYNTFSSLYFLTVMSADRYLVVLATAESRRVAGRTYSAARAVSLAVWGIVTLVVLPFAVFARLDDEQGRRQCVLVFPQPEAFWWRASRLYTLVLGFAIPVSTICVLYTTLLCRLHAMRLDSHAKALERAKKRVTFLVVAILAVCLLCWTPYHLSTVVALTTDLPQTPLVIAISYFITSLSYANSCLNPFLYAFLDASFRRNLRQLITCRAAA
DAGLB inh = DAGLB lipase inhibitors, primary screen, biochemical, fluorescence, HTS. Diacylglycerol lipase-beta (Homo sapiens), Q8NCG7. HEK293T DAGLB membrane lysate, EnzChek fluorogenic substrate. inhibition, % at 5.17 µM. actives 0.059% (n = 340,000). AID 504411, 2011; in the data active = inhibition above about 34%;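 note: 0% = enzyme with vehicle and 100% = wells lacking enzyme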
* marks the source's active call; other numbers are inactive results. This is a sample that favours compounds with a hit; in the whole collection about 4% have one here.

Results for N=c1c2c(-c3ccccc3)c(-c3ccccc3)n(Cc3ccco3)c2ncn1CCCn1ccnc1 ?
TAAR1 ag: 21; TAAR1 antagonist: -18; MPTP block: 12; GPR7 antagonist: -5; DAGLB inh: 2

What do the screens show for `Cc1cc(Cl)ccc1N=c1ssnc1Cl`?
TAAR1 ag: 42*; TAAR1 antagonist: 29; MPTP block: 3; GPR7 antagonist: 4; DAGLB inh: 3

How did Cn1c(N2CCN(C(c3ccccc3)c3ccccc3)CC2)nc2ccccc21 do in these assays?
TAAR1 ag: 1; TAAR1 antagonist: 50*; MPTP block: 0; GPR7 antagonist: -13; DAGLB inh: -14

How did CCCN(CCC)S(=O)(=O)c1ccc(C(=O)N2CCC(=O)c3ccccc32)cc1 do in these assays?
TAAR1 ag: 7; TAAR1 antagonist: 60*; MPTP block: 5; GPR7 antagonist: 12; DAGLB inh: -1

What do the screens show for `C[C@H]1CN([C@@H](C)CO)S(=O)(=O)c2ccc(/C=C/c3ccccc3)cc2O[C@H]1CN(C)C(=O)NC1CCCCC1`?
TAAR1 ag: 1; TAAR1 antagonist: 6; MPTP block: 1; DAGLB inh: 8

How did CCn1c(SCc2cccc(F)c2)nnc1-c1cccnc1 do in these assays?
TAAR1 ag: 0; TAAR1 antagonist: 0; MPTP block: 1; GPR7 antagonist: 19*; DAGLB inh: -4

How did Cc1ccc(C(=O)N2CCCCC2)cc1NC1=C(Cl)C(=O)N(Cc2ccccc2)C1=O do in these assays?
TAAR1 ag: 4; TAAR1 antagonist: 50*; MPTP block: 0; DAGLB inh: 0

Results for COc1ccc(CCNC(=O)Nc2cccc([N+](=O)[O-])c2)cc1OC ?
TAAR1 ag: 5; TAAR1 antagonist: 8; MPTP block: 0; GPR7 antagonist: 4; DAGLB inh: 0

Results for CCOC(=O)[C@]12CCC=C1N(Cc1ccccc1)C(=O)[C@H](CC(=O)N1CCN(C(=O)c3ccco3)CC1)C2 ?
TAAR1 ag: 2; TAAR1 antagonist: -12; MPTP block: 1

Results for CN(CC(=O)Nc1cccc(F)c1)C(=O)c1ccc2c(c1)CC(c1ccccc1)OC2=O (centres undefined) ?
TAAR1 ag: 19; TAAR1 antagonist: 58*; MPTP block: 0; DAGLB inh: -1

How did O=S(=O)(Nc1cccc(-c2nc3cccnc3s2)c1)c1ccc2c(c1)OCCO2 do in these assays?
TAAR1 ag: 11; TAAR1 antagonist: 40; MPTP block: 2; GPR7 antagonist: -11; DAGLB inh: 0

What do the screens show for `CN(C(=O)c1ccc(NC(=O)Cc2ccc([N+](=O)[O-])cc2)cc1)C1CCCC1`?
TAAR1 ag: 48*; TAAR1 antagonist: 38; MPTP block: 4; DAGLB inh: 0

How did O=C(Nc1cccc(-n2cnnn2)c1)c1cc(Cl)nc(Cl)c1 do in these assays?
TAAR1 ag: 49*; TAAR1 antagonist: 30; MPTP block: 8; GPR7 antagonist: -10; DAGLB inh: -6

What do the screens show for `CCCCN1C(=O)C(CC(=O)NCCc2ccccn2)CC(C(=O)N(C(C)C)C(C)C)=C1C` (centres undefined)?
TAAR1 ag: 42*; TAAR1 antagonist: -15; MPTP block: 1; DAGLB inh: -2

Results for CCN=C1NC(c2cccc(F)c2)C(C(=O)OC)=C(C)N1Cc1ccccc1C(F)(F)F (centres undefined) ?
TAAR1 ag: 8; TAAR1 antagonist: -2

Results for CCC(c1nc2ccccc2[nH]1)N(C(=O)C1=NNC(=O)CC1)c1ccccc1 (centres undefined) ?
TAAR1 ag: 0; TAAR1 antagonist: 5; MPTP block: 0

How did N#C/C(=C/c1ccc(O)cc1)C(=O)NCc1ccc(Cl)cc1 do in these assays?
TAAR1 ag: 34; TAAR1 antagonist: 4; MPTP block: 2; GPR7 antagonist: 0; DAGLB inh: -1

How did Cc1ccc(-c2c(C(=O)N/N=C/c3ccc(C)o3)nnn2-c2nonc2N)cc1 do in these assays?
TAAR1 ag: 43*; TAAR1 antagonist: 5; MPTP block: -2; GPR7 antagonist: 8; DAGLB inh: 1

What do the screens show for `CC(C)(C)c1ccc(C(O)c2ncc(-c3cccc(F)c3)[nH]2)cc1` (centres undefined)?
TAAR1 ag: 6; TAAR1 antagonist: -1; MPTP block: 3

What do the screens show for `COc1ccccc1N(CC(=O)NCCSCc1cccc(C)c1)S(=O)(=O)c1ccccc1`?
TAAR1 ag: 3; TAAR1 antagonist: 80*; MPTP block: 0; GPR7 antagonist: -4; DAGLB inh: -5

How did COc1ccc(N(CC(=O)N2CCc3ccccc3C2)S(C)(=O)=O)cc1 do in these assays?
TAAR1 ag: 42*; TAAR1 antagonist: 2; MPTP block: 0; GPR7 antagonist: 5; DAGLB inh: 0

Results for CCOC(=O)/C(=C\c1cccnc1)C(=O)c1cc(C(C)=O)c(Nc2ccccc2)s1 ?
MPTP block: -10; GPR7 antagonist: 30*; DAGLB inh: 13

How did Cc1cccc(N2CCN(C(=O)C3CCN(S(=O)(=O)c4cccc5nsnc45)CC3)CC2C)c1 (centres undefined) do in these assays?
TAAR1 ag: 21; TAAR1 antagonist: 60*; MPTP block: 0; GPR7 antagonist: -2; DAGLB inh: -1

What do the screens show for `C=CCNC(=S)N1C[C@H]2CON(C)[C@H]2C[C@H]1c1ccccc1Br`?
TAAR1 ag: 2; TAAR1 antagonist: -25

What do the screens show for `CSc1ccc(Cn2c(C)c(C(=O)NCc3ccc(F)cc3)sc2=O)cc1`?
TAAR1 ag: 1; TAAR1 antagonist: 46; MPTP block: 0

Results for COc1cc(CNc2ncnc3c2ncn3[C@H]2CN(Cc3ccccc3)C[C@@H](COC(C)=O)O2)cc(OC)c1OC ?
TAAR1 ag: 0; TAAR1 antagonist: 1; MPTP block: -1

Results for CCCN1C(=O)/C(=C\C=C2/C=CN(CC)c3ccccc32)SC1=S ?
TAAR1 ag: 1; TAAR1 antagonist: -5; MPTP block: 17; GPR7 antagonist: 21*; DAGLB inh: 2

How did COc1ccc(OC)c(C2=NS(=O)(=O)N(C)C(C(=O)NCc3cccs3)=C2)c1 do in these assays?
TAAR1 ag: 43*; TAAR1 antagonist: 26; MPTP block: 0; GPR7 antagonist: 15; DAGLB inh: 0

What do the screens show for `Cc1nnsc1NC(=O)OCc1ccccc1Cl`?
TAAR1 ag: 41*; TAAR1 antagonist: 5; MPTP block: -9; GPR7 antagonist: 20; DAGLB inh: 1

How did Cc1ccccc1NC(=O)COC(=O)COc1ccc2ccc(=O)oc2c1 do in these assays?
TAAR1 ag: 2; TAAR1 antagonist: 2; MPTP block: -1; DAGLB inh: 0
